Results from ChEMBL document CHEMBL4007487, “Discovery of Novel Pyridone-Conjugated Monosulfactams as Potent and Broad-Spectrum Antibiotics for Multidrug-Resistant Gram-Negative Infections” (J Med Chem, 2017).
≈ marks a conversion by molar mass, not a printed value.

Assays:
Pseudomonas aeruginosa = experiment: Antibacterial activity against extended spectrum beta-lactamase IMP-4 producing multidrug resistant Pseudomonas aeruginosa clinical isolates after 18 hrs by broth microdilution method; type: functional
[1] = Clearance in Sprague-Dawley rat at 1 mg/kg, iv measured up to 180 mins by LC-MS/MS analysis; conditions: in vivo
Klebsiella pneumoniae = experiment: Antibacterial activity against extended spectrum beta-lactamase KPC-2 producing multidrug resistant Klebsiella pneumoniae clinical isolates after 18 hrs by broth microdilution method; type: functional
Escherichia coli = experiment: Antibacterial activity against extended spectrum beta-lactamases producing Escherichia coli clinical isolates after 18 hrs by broth microdilution method; type: functional
in vivo [2] = conditions: Sprague-Dawley, rat, iv, 1 mg/kg
[3] = Volume of distribution in steady state in Sprague-Dawley rat at 1 mg/kg, iv measured up to 180 mins by LC-MS/MS analysis; type: ADME, organism-based; conditions: in vivo, read-out: Vdss
In short: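 Male Sprague-Dawley rats (200–220 g, n = 3 per group) received 1.0 mg/kg iv in water. Blood was taken from the retrobulbar vein at 2, 5, 15, 30, 45, 60, 90 and 180 min. Plasma was quantified by LC–MS/MS, and parameters were derived by noncompartmental analysis of mean plasma concentrations.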

in vivo [4] = conditions: Sprague-Dawley, rat, iv, 1 mg/kg; remark: listed apart in the source
Acinetobacter baumannii = experiment: Antibacterial activity against extended spectrum beta-lactamase OXA-23 producing multidrug resistant Acinetobacter baumannii clinical isolates after 18 hrs by broth microdilution method; type: functional
Plasma = experiment: Fraction unbound in human plasma at 10 uM after 4 hrs by LC-MS/MS based rapid equilibrium dialysis method; type: ADME, cell-free
In short: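 Human plasma spiked at 10 μM was dialysed against buffer in a rapid equilibrium dialysis device for 4 h at 37 °C under 5% CO2 (n = 4). Both sides were quantified by LC–MS/MS. Fraction unbound was taken as the buffer concentration divided by the total plasma-side concentration.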

[5] = Drug degradation in human plasma at 10 uM after 4 hrs by LC-MS/MS analysis; type: ADME, cell-free; conditions: read-out: Drug degradation
In short: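 Human plasma containing compound (10 μM, n = 4) was incubated for 4 h at 37 °C under 5% CO2. Concentrations at T0 and at 4 h were measured by LC–MS/MS, and degradation was expressed as a percentage relative to the T0 average.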

[6] = Klebsiella pneumoniae, 18 h, read-out: MIC

| SMILES | MIC (Pseudomonas aeruginosa) [µg/mL] | clearance at 3 h [1] [mL/min/kg] | MIC (Klebsiella pneumoniae; [6]) [µg/mL] | MIC (Escherichia coli) [µg/mL] | half-life (in vivo [2]) [min] | Vd [3] [L/kg] | AUC(0-t) at 3 h (in vivo [4]) [ng·h/mL] | MIC (Acinetobacter baumannii) [µg/mL] | Fu (Plasma) [%] | metabolised at 4 h, 10 µM [5] [%] | MIC (Klebsiella pneumoniae) [µg/mL] |
| --- | --- | --- | --- | --- | --- | --- | --- | --- | --- | --- | --- |
| CC(C)[C@H](O/N=C(\C(=O)N[C@@H]1C(=O)N(OS(=O)(=O)O)C1(C)C)c1csc(N)n1)c1cc(=O)c(O)cn1O | 0.125 to 1 (≈ 0.223 to 1.78 µM) | 28.5 | 0.125 to 1 (≈ 0.223 to 1.78 µM) | 0.06 to 0.25 (≈ 0.107 to 0.446 µM) | 15.6 | 0.36 | 675 | 1 to 2 (≈ 1.78 to 3.57 µM) | 27 | 23 |  |
| CC(C)C(O/N=C(\C(=O)N[C@@H]1C(=O)N(OS(=O)(=O)O)C1(C)C)c1nsc(N)n1)c1cc(=O)c(O)cn1O (some centres not stated) | 0.5 to 32 (≈ 0.89 to 57 µM) |  | 0.06 to 1 (≈ 0.107 to 1.78 µM) | 0.06 to 2 (≈ 0.107 to 3.56 µM) |  |  |  | 0.5 to 4 (≈ 0.89 to 7.12 µM) | 28 | 11 |  |
| CC(C)[C@@H](O/N=C(\C(=O)N[C@@H]1C(=O)N(OS(=O)(=O)O)C1(C)C)c1nsc(N)n1)c1cc(=O)c(O)cn1O | 1 to 4 (≈ 1.78 to 7.12 µM) |  | 0.5 to 2 (≈ 0.89 to 3.56 µM) | 0.5 to 8 (≈ 0.89 to 14.2 µM) |  |  |  | 0.5 to 64 (≈ 0.89 to 114 µM) |  |  |  |
| CC1(C)[C@H](NC(=O)/C(=N\OCc2ccn(O)c(=O)c2)c2csc(N)n2)C(=O)N1OS(=O)(=O)O | 64 (≈ 127 µM) |  | 4 to 64 (≈ 7.96 to 127 µM) | 0.25 to 4 (≈ 0.498 to 7.96 µM) |  |  |  | 4 to 64 (≈ 7.96 to 127 µM) |  |  |  |
| CC(C)[C@@H](O/N=C(\C(=O)N[C@@H]1C(=O)N(OS(=O)(=O)O)C1(C)C)c1nc(N)sc1Cl)c1cc(=O)c(O)cn1O | 0.5 to 4 (≈ 0.84 to 6.72 µM) |  | 0.5 to 2 (≈ 0.84 to 3.36 µM) | 0.125 to 1 (≈ 0.21 to 1.68 µM) |  |  |  | 0.25 to 64 (≈ 0.42 to 108 µM) |  |  |  |
| CC1(C)[C@H](NC(=O)/C(=N\OC(c2cccs2)c2cc(=O)c(O)cn2O)c2csc(N)n2)C(=O)N1OS(=O)(=O)O (some centres not stated) | 0.5 to 2 (≈ 0.832 to 3.33 µM) |  | 0.06 to 16 (≈ 0.0999 to 26.6 µM) |  |  |  |  | 0.5 to 2 (≈ 0.832 to 3.33 µM) |  |  |  |
| CSC[C@@H](O/N=C(\C(=O)N[C@@H]1C(=O)N(OS(=O)(=O)O)C1(C)C)c1csc(N)n1)c1cc(=O)c(O)cn1O | 1 to 8 (≈ 1.73 to 13.8 µM) |  | 0.125 to 0.5 (≈ 0.216 to 0.864 µM) |  |  |  |  | 0.5 to 2 (≈ 0.864 to 3.46 µM) |  |  |  |
| CO/N=C(\C(=O)N[C@@H]1C(=O)N2C(C(=O)[O-])=CCS[C@H]12)c1csc(N)n1.[Na+] [CEFTIZOXIME SODIUM] | > 64 |  | 32 to 64 | 0.5 to 2 |  |  |  | 32 to 64 |  |  |  |
| CC1(C)[C@H](NC(=O)/C(=N\OC(c2ccccc2)c2cc(=O)c(O)cn2O)c2csc(N)n2)C(=O)N1OS(=O)(=O)O (some centres not stated) | 0.5 to 2 (≈ 0.841 to 3.36 µM) |  |  |  |  |  |  | 0.5 to 2 (≈ 0.841 to 3.36 µM) |  |  |  |
| CC(C)SCC(O/N=C(\C(=O)N[C@@H]1C(=O)N(OS(=O)(=O)O)C1(C)C)c1csc(N)n1)c1cc(=O)c(O)cn1O (some centres not stated) | 0.25 to 4 (≈ 0.412 to 6.59 µM) |  | 0.06 to 1 (≈ 0.0989 to 1.65 µM) |  |  |  |  | 0.25 to 2 (≈ 0.412 to 3.3 µM) | 21 | 34 |  |
| CC(C)OCC(O/N=C(\C(=O)N[C@@H]1C(=O)N(OS(=O)(=O)O)C1(C)C)c1csc(N)n1)c1cc(=O)c(O)cn1O (some centres not stated) | 0.5 to 8 (≈ 0.847 to 13.5 µM) |  | 0.25 to 64 (≈ 0.423 to 108 µM) |  |  |  |  | 1 to 8 (≈ 1.69 to 13.5 µM) |  |  |  |
| CNC(=O)C(O/N=C(\C(=O)N[C@@H]1C(=O)N(OS(=O)(=O)O)C1(C)C)c1csc(N)n1)c1cc(=O)c(O)cn1O (some centres not stated) | 4 (≈ 6.95 µM) |  | 0.25 to 2 (≈ 0.434 to 3.48 µM) | 0.06 to 4 (≈ 0.104 to 6.95 µM) |  |  |  | 0.25 to 1 (≈ 0.434 to 1.74 µM) | 69 | 36 |  |
| CC(O/N=C(\C(=O)N[C@@H]1C(=O)N(OS(=O)(=O)O)C1(C)C)c1nc(N)sc1Cl)c1cc(=O)c(O)cn1O (some centres not stated) | 0.5 to 4 (≈ 0.882 to 7.06 µM) |  | 0.06 to 1 (≈ 0.106 to 1.76 µM) |  |  |  |  | 0.25 to 2 (≈ 0.441 to 3.53 µM) | 20 | 20 |  |
| COCC(O/N=C(\C(=O)N[C@@H]1C(=O)N(OS(=O)(=O)O)C1(C)C)c1csc(N)n1)c1cc(=O)c(O)cn1O (some centres not stated) | 1 to 4 (≈ 1.78 to 7.11 µM) |  | 0.06 to 2 (≈ 0.107 to 3.56 µM) |  |  |  |  | 0.125 to 1 (≈ 0.222 to 1.78 µM) | 67 | 57 |  |
| CSC[C@H](O/N=C(\C(=O)N[C@@H]1C(=O)N(OS(=O)(=O)O)C1(C)C)c1csc(N)n1)c1cc(=O)c(O)cn1O | 0.5 to 2 (≈ 0.864 to 3.46 µM) |  |  |  |  |  |  | 0.5 to 4 (≈ 0.864 to 6.91 µM) | 29 | 39 | >0.06 to 64 |
| CSCC(O/N=C(\C(=O)N[C@@H]1C(=O)N(OS(=O)(=O)O)C1(C)C)c1csc(N)n1)c1cc(=O)c(O)cn1O (some centres not stated) | 0.125 to 1 (≈ 0.216 to 1.73 µM) | 26.1 |  |  | 15 | 0.37 | 661 | 0.125 to 1 (≈ 0.216 to 1.73 µM) | 32 | 28 |  |
